Data: ChEMBL document CHEMBL3632558, “Synthesis, antimycobacterial and antibacterial activity of l-[(1R,2S)-2-fluorocyclopropyl]naphthyridone derivatives containing an oxime-functionalized pyrrolidine moiety” (2015)
In brackets after ≈: the same amount, converted by molar mass.

Key:
Format in all cases: functional
[1] = system: Staphylococcus epidermidis; experiment: Antibacterial activity against methicillin-resistant Staphylococcus epidermidis 14-37 after 18 to 24 hrs
[2] = system: Klebsiella pneumoniae; experiment: Antibacterial activity against Klebsiella pneumoniae 14-4 after 18 to 24 hrs
Summary of the method: (§1)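 MIC by standard NCCLS reference procedure (M100-S11); lowest concentration of compound inhibiting visible bacterial growth after incubation at 35 °C for 18–24 h, read as complete inhibition of growth. Ciprofloxacin, levofloxacin and moxifloxacin run alongside as reference agents.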

[3] = system: Escherichia coli; experiment: Antibacterial activity against Escherichia coli 14-2 after 18 to 24 hrs; summary of the method: as §1
[4] = system: Klebsiella pneumoniae; experiment: Antibacterial activity against ESBL-positive Klebsiella pneumoniae 14-19 after 18 to 24 hrs; summary of the method: as §1
[5] = system: Staphylococcus aureus; experiment: Antibacterial activity against methicillin-sensitive Staphylococcus aureus 14-4 after 18 to 24 hrs; summary of the method: as §1
[6] = system: Enterococcus faecalis; experiment: Antibacterial activity against Enterococcus faecalis 14-1 after 18 to 24 hrs; summary of the method: as §1
[7] = system: Pseudomonas aeruginosa; experiment: Antibacterial activity against Pseudomonas aeruginosa 14-15 after 18 to 24 hrs; summary of the method: as §1
[8] = system: Pseudomonas aeruginosa; experiment: Antibacterial activity against Pseudomonas aeruginosa 14-19 after 18 to 24 hrs; summary of the method: as §1
[9] = system: Klebsiella pneumoniae; experiment: Antibacterial activity against Klebsiella pneumoniae 14-3 after 18 to 24 hrs; summary of the method: as §1
[10] = system: Enterococcus faecium; experiment: Antibacterial activity against Enterococcus faecium 14-1 after 18 to 24 hrs; summary of the method: as §1
[11] = system: Pseudomonas aeruginosa; experiment: Antibacterial activity against Pseudomonas aeruginosa 14-9 after 18 to 24 hrs; summary of the method: as §1
[12] = system: Klebsiella pneumoniae; experiment: Antibacterial activity against ESBL-positive Klebsiella pneumoniae 14-17 after 18 to 24 hrs; summary of the method: as §1
[13] = system: Klebsiella pneumoniae; experiment: Antibacterial activity against Klebsiella pneumoniae 14-2 after 18 to 24 hrs; summary of the method: as §1
[14] = system: Staphylococcus aureus; experiment: Antibacterial activity against Staphylococcus aureus CMCC 26003 after 18 to 24 hrs; summary of the method: as §1
[15] = system: Staphylococcus aureus; experiment: Antibacterial activity against methicillin-sensitive Staphylococcus aureus 14-1 after 18 to 24 hrs; summary of the method: as §1
[16] = system: Enterococcus faecium; experiment: Antibacterial activity against Enterococcus faecium 14-6 after 18 to 24 hrs; summary of the method: as §1
[17] = system: Escherichia coli; experiment: Antibacterial activity against Escherichia coli 14-1 after 18 to 24 hrs; summary of the method: as §1
[18] = system: Pseudomonas aeruginosa; experiment: Antibacterial activity against Pseudomonas aeruginosa 14-14 after 18 to 24 hrs; summary of the method: as §1
[19] = system: Pseudomonas aeruginosa; experiment: Antibacterial activity against Pseudomonas aeruginosa ATCC 27853 after 18 to 24 hrs; summary of the method: as §1
[20] = system: Staphylococcus epidermidis; experiment: Antibacterial activity against methicillin-resistant Staphylococcus epidermidis 14-22 after 18 to 24 hrs
[21] = system: Escherichia coli; experiment: Antibacterial activity against Escherichia coli ATCC 25922 after 18 to 24 hrs; summary of the method: as §1
[22] = system: Enterococcus faecium; experiment: Antibacterial activity against Enterococcus faecium 14-2 after 18 to 24 hrs; summary of the method: as §1
[23] = system: Staphylococcus epidermidis; experiment: Antibacterial activity against methicillin-resistant Staphylococcus epidermidis 14-39 after 18 to 24 hrs
[24] = system: Mycobacterium tuberculosis; experiment: Antimycobacterial activity against Mycobacterium tuberculosis H37Rv ATCC 27294 by alamar blue assay
Summary of the method: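 Microplate Alamar Blue Assay; MIC is the lowest concentration giving ≥90% reduction in fluorescence relative to the mean of replicate bacterium-only controls. MDR strain 6133 is resistant to isoniazid and rifampicin.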

[25] = system: Staphylococcus aureus; experiment: Antibacterial activity against methicillin-resistant Staphylococcus aureus 14-5 after 18 to 24 hrs
[26] = system: Klebsiella pneumoniae; experiment: Antibacterial activity against ESBL-positive Klebsiella pneumoniae 14-18 after 18 to 24 hrs; summary of the method: as §1
[27] = system: Staphylococcus epidermidis; experiment: Antibacterial activity against methicillin-resistant Staphylococcus epidermidis 14-21 after 18 to 24 hrs
[28] = system: Staphylococcus epidermidis; experiment: Antibacterial activity against methicillin-sensitive Staphylococcus epidermidis 14-2 after 18 to 24 hrs; summary of the method: as §1
[29] = system: Staphylococcus aureus; experiment: Antibacterial activity against methicillin-sensitive Staphylococcus aureus 14-2 after 18 to 24 hrs; summary of the method: as §1
[30] = system: Staphylococcus aureus; experiment: Antibacterial activity against methicillin-resistant Staphylococcus aureus 14-4 after 18 to 24 hrs
[31] = system: Escherichia coli; experiment: Antibacterial activity against ESBL-positive Escherichia coli 14-1 after 18 to 24 hrs; summary of the method: as §1
[32] = system: Staphylococcus aureus; experiment: Antibacterial activity against methicillin-sensitive Staphylococcus aureus 14-3 after 18 to 24 hrs; summary of the method: as §1
[33] = system: Enterococcus faecalis; experiment: Antibacterial activity against Enterococcus faecalis 14-2 after 18 to 24 hrs; summary of the method: as §1
[34] = system: Streptococcus pneumoniae; experiment: Antibacterial activity against Streptococcus pneumoniae ATCC 19615 after 18 to 24 hrs; summary of the method: as §1
[35] = system: Klebsiella pneumoniae; experiment: Antibacterial activity against Klebsiella pneumoniae 14-1 after 18 to 24 hrs; summary of the method: as §1
[36] = system: Enterococcus faecium; experiment: Antibacterial activity against Enterococcus faecium 14-5 after 18 to 24 hrs; summary of the method: as §1
[37] = system: Pseudomonas aeruginosa; experiment: Antibacterial activity against Pseudomonas aeruginosa 14-16 after 18 to 24 hrs; summary of the method: as §1
[38] = system: Escherichia coli; experiment: Antibacterial activity against ESBL-positive Escherichia coli 14-2 after 18 to 24 hrs; summary of the method: as §1

| Compound | MIC [1] | MIC [2] | MIC [3] | MIC [4] | MIC [5] | MIC [6] | MIC [7] | MIC [8] | MIC [9] | MIC [10] | MIC [11] | MIC [12] | MIC [13] | MIC [14] | MIC [15] | MIC [16] | MIC [17] | MIC [18] | MIC [19] | MIC [20] | other results |
| --- | --- | --- | --- | --- | --- | --- | --- | --- | --- | --- | --- | --- | --- | --- | --- | --- | --- | --- | --- | --- | --- |
| NCC1CN(c2nc3c(cc2F)c(=O)c(C(=O)O)cn3[C@@H]2C[C@@H]2F)C/C1=N\OCc1ccc(Br)cc1 (some centres undefined) | 16 mg/L (≈ 28.5 µM) | 128 mg/L (≈ 228 µM) | 64 mg/L (≈ 114 µM) | > 128 mg/L | < 0.008 mg/L | 32 mg/L (≈ 56.9 µM) | 8 mg/L (≈ 14.2 µM) | 16 mg/L (≈ 28.5 µM) | 128 mg/L (≈ 228 µM) | 2 mg/L (≈ 3.56 µM) | 8 mg/L (≈ 14.2 µM) | 8 mg/L (≈ 14.2 µM) | 128 mg/L (≈ 228 µM) | < 0.008 mg/L | 2 mg/L (≈ 3.56 µM) | 16 mg/L (≈ 28.5 µM) | 64 mg/L (≈ 114 µM) | 8 mg/L (≈ 14.2 µM) | 4 mg/L (≈ 7.11 µM) | 2 mg/L (≈ 3.56 µM) | MIC [21]: 0.125 mg/L (≈ 0.222 µM); MIC [22]: 2 mg/L (≈ 3.56 µM); MIC [23]: 8 mg/L (≈ 14.2 µM); MIC90 [24]: 0.375 mg/L (≈ 0.667 µM); MIC [25]: 16 mg/L (≈ 28.5 µM); MIC [26]: 8 mg/L (≈ 14.2 µM); MIC [27]: 4 mg/L (≈ 7.11 µM); MIC [28]: 16 mg/L (≈ 28.5 µM); MIC [29]: < 0.008 mg/L; MIC [30]: 16 mg/L (≈ 28.5 µM); MIC [31]: 4 mg/L (≈ 7.11 µM); MIC [32]: 0.015 mg/L (≈ 0.0267 µM); MIC [33]: 0.125 mg/L (≈ 0.222 µM); MIC [34]: < 0.008 mg/L; MIC [35]: 128 mg/L (≈ 228 µM); MIC [36]: 8 mg/L (≈ 14.2 µM); MIC [37]: 8 mg/L (≈ 14.2 µM); MIC [38]: 64 mg/L (≈ 114 µM) |
| NCC1CN(c2nc3c(cc2F)c(=O)c(C(=O)O)cn3[C@@H]2C[C@@H]2F)C/C1=N\OCc1ccc(OC(F)(F)F)cc1 (some centres undefined) | 8 mg/L (≈ 14.1 µM) | 128 mg/L (≈ 226 µM) | 128 mg/L (≈ 226 µM) | 128 mg/L (≈ 226 µM) | 0.06 mg/L (≈ 0.106 µM) | 32 mg/L (≈ 56.4 µM) | 32 mg/L (≈ 56.4 µM) | 16 mg/L (≈ 28.2 µM) | 128 mg/L (≈ 226 µM) | 4 mg/L (≈ 7.05 µM) | 16 mg/L (≈ 28.2 µM) | 32 mg/L (≈ 56.4 µM) | 128 mg/L (≈ 226 µM) | < 0.008 mg/L | 4 mg/L (≈ 7.05 µM) | 4 mg/L (≈ 7.05 µM) | 128 mg/L (≈ 226 µM) | 32 mg/L (≈ 56.4 µM) | 16 mg/L (≈ 28.2 µM) | 8 mg/L (≈ 14.1 µM) | MIC [21]: 2 mg/L (≈ 3.52 µM); MIC [22]: 4 mg/L (≈ 7.05 µM); MIC [23]: 8 mg/L (≈ 14.1 µM); MIC90 [24]: 0.987 mg/L (≈ 1.74 µM); MIC [25]: 4 mg/L (≈ 7.05 µM); MIC [26]: 32 mg/L (≈ 56.4 µM); MIC [27]: 8 mg/L (≈ 14.1 µM); MIC [28]: 16 mg/L (≈ 28.2 µM); MIC [29]: 0.03 mg/L (≈ 0.0529 µM); MIC [30]: 16 mg/L (≈ 28.2 µM); MIC [31]: 8 mg/L (≈ 14.1 µM); MIC [32]: 0.015 mg/L (≈ 0.0264 µM); MIC [33]: 0.5 mg/L (≈ 0.881 µM); MIC [34]: 0.015 mg/L (≈ 0.0264 µM); MIC [35]: 128 mg/L (≈ 226 µM); MIC [36]: 8 mg/L (≈ 14.1 µM); MIC [37]: 32 mg/L (≈ 56.4 µM); MIC [38]: 128 mg/L (≈ 226 µM) |
| Cc1ccc(CO/N=C2\CN(c3nc4c(cc3F)c(=O)c(C(=O)O)cn4[C@@H]3C[C@@H]3F)CC2CN)cc1 (some centres undefined) | 8 mg/L (≈ 16.1 µM) | 128 mg/L (≈ 257 µM) | 32 mg/L (≈ 64.3 µM) | 128 mg/L (≈ 257 µM) | 0.015 mg/L (≈ 0.0302 µM) | 32 mg/L (≈ 64.3 µM) | 8 mg/L (≈ 16.1 µM) | 8 mg/L (≈ 16.1 µM) | 64 mg/L (≈ 129 µM) | 0.5 mg/L (≈ 1.01 µM) | 8 mg/L (≈ 16.1 µM) | 8 mg/L (≈ 16.1 µM) | 128 mg/L (≈ 257 µM) | < 0.008 mg/L | 2 mg/L (≈ 4.02 µM) | 4 mg/L (≈ 8.04 µM) | 16 mg/L (≈ 32.2 µM) | 8 mg/L (≈ 16.1 µM) | 4 mg/L (≈ 8.04 µM) | 2 mg/L (≈ 4.02 µM) | MIC [21]: < 0.008 mg/L; MIC [22]: 0.5 mg/L (≈ 1.01 µM); MIC [23]: 16 mg/L (≈ 32.2 µM); MIC90 [24]: < 0.25 mg/L; MIC [25]: 4 mg/L (≈ 8.04 µM); MIC [26]: 8 mg/L (≈ 16.1 µM); MIC [27]: 4 mg/L (≈ 8.04 µM); MIC [28]: 8 mg/L (≈ 16.1 µM); MIC [29]: < 0.008 mg/L; MIC [30]: 8 mg/L (≈ 16.1 µM); MIC [31]: 2 mg/L (≈ 4.02 µM); MIC [32]: < 0.008 mg/L; MIC [33]: < 0.008 mg/L; MIC [34]: < 0.008 mg/L; MIC [35]: 64 mg/L (≈ 129 µM); MIC [36]: 8 mg/L (≈ 16.1 µM); MIC [37]: 8 mg/L (≈ 16.1 µM); MIC [38]: 64 mg/L (≈ 129 µM) |
